Screening results: PubChem, several laboratories
In the library only some 2.9% were active in any assay of this set; here they are far more common.
Hck-Nef inh: human Hck-Nef kinase inhibition; P08631; Recombinant Hck-YEEI plus Nef, Z-Lyte FRET kinase assay; inhibition, % at 20 µM; actives 0.68% (n = 220,000);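 active = Hck-Nef kinase inhibition above about 50%, limit read from the data; inactive = inhibition below that limit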;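 note: 0% = DMSO with Hck plus Nef and 100% = Hck alone without Nef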
RBBP9 inhibitor: blocks human serine hydrolase RBBP9; AID 1515; O75884; inhibition, % at 7.94 µM; actives 0.2% (n = 220,000); recombinant RBBP9, FP-Rh probe fluorescence polarization;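 active = inhibition above the campaign mean of all tested compounds plus 3 SD, cut at about 14% in these data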;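 note: plate controls were DMSO wells with RBBP9 for no effect and wells lacking RBBP9 protein for full effect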
Target sequence (O75884 whole entry, looked up): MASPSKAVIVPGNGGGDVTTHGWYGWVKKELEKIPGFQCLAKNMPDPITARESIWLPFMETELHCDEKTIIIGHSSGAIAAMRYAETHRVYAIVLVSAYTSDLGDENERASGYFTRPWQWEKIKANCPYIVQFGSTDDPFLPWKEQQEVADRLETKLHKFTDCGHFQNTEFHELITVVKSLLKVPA
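Controls: DMSO-treated enzyme wells and wells lacking RBBP9 | Material: RBBP9 protein | Technique: Fluorescence polarization | Replication: Single well per compound, no replicates | Buffer or medium: Tris-NaCl-Pluronic buffer, pH 8.0 | Timing: 30 min compound preincubation, 45 min probe labeling, 25 °C | Read-out basis: Percent inhibition from mP, scaled between DMSO and no-protein wells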
Runt-CBFb FRET: Runt domain-CBFb interaction inhibition; inhibition, % at 20 µM; Cerulean-Runt/Venus-CBFb FRET ratio 530/480, 1 h; actives 0.46% (n = 220,000); AID 1496; Q01196+Q13951;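 active = inhibition over about 50% at 20 µM in the single-dose screen, limit read from the data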;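 note: 0% = DMSO wells and 100% = excess unlabeled CBFb competitor control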
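Doses: 20 µM compound in 1% DMSO | Material: Cerulean-labeled Runt domain protein | Amount: Each fluorescent fusion protein 100 nM | Schedule: Two 1 h room-temperature incubations shielded from light | Measured by: FRET fluorescence | Evaluation: Loss of energy transfer signal | Controls: Unlabeled CBFb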
Runt-SMMHC FRET: Runt domain-CBFb-SMMHC interaction inhibition. Q01196+Q13951. Cerulean-Runt/Venus-CBFb-SMMHC FRET ratio 530/480, 1 h. inhibition, % at 20 µM. actives 0.74% (n = 220,000). AID 1434;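 active = mean inhibition across duplicate retests at 20 µM reaching about 50%, limit read from the data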;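 note: 0% = DMSO wells and 100% = wells with excess untagged CBFb-SMMHC; inhibitors lower the FRET ratio by blocking Runt binding to CBFb-SMMHC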
PfM18AAP inh-1: PfM18AAP enzyme inhibition; recombinant PfM18AAP, H-Glu-NHMec fluorogenic cleavage; inhibition, % at 7.35 µM; actives 1.2% (n = 290,000); AID 1822;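 active = inhibition above the campaign mean inhibition over all tested compounds plus 3 SD, cut at about 28% in these data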;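 note: 0% = plate median of test compound wells and 100% = 2 mM ZnCl2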
RanGTP-Impb inh: disruptors of Ran-importin-beta complex formation – biochemical, FRET, CFP-Ran, YFP-importin-beta, homogeneous, primary screen; cell-free CFP-Ran/YFP-importin-beta FRET ratio; inhibition, % (concentration not given with the values); actives 1.1% (n = 300,000); AID 2216;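 active = more than half of the replicate wells show a fall in the fluorescence ratio signal beyond about 16%, limit read from the data, passing the limit was not always enough; inconclusive = exactly half of the replicate wells pass the set limit; inactive = fewer than half of replicates pass the limit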;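 note: 0% = DMSO wells and 100% = Ran loaded with GDP instead of GTP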
PfM18AAP inh-2: confirmation of Plasmodium falciparum M18 aspartyl aminopeptidase inhibitors; recombinant PfM18AAP, H-Glu-NHMec fluorogenic cleavage; actives 28% (n = 2,400); shares compounds with PfM18AAP inh-1; inhibition, % at 7.35 µM; AID 2170;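 active = mean inhibition over replicate wells above the hit cutoff set for the earlier primary screen, cut at about 29% in these data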;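 note: 0% = median of test compound wells and 100% = 2 mM ZnCl2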
CTSL1 confirm: counter-screen for PFM18AAP inhibitors: confirmation of human cathepsin L inhibitors. shares compounds with PfM18AAP inh-1. purified cathepsin L1, Z-Leu-Arg-MCA fluorescence. inhibition, % at 5.96 µM. 2,400 tested, under 10 active;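 active = average inhibition across replicates above the hit cutoff set in the earlier primary screen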;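 note: 0% = median of test compound wells and 100% = Z-Phe-Ala-diazomethylketone 1 µM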
Target sequence (P07711 whole entry, looked up): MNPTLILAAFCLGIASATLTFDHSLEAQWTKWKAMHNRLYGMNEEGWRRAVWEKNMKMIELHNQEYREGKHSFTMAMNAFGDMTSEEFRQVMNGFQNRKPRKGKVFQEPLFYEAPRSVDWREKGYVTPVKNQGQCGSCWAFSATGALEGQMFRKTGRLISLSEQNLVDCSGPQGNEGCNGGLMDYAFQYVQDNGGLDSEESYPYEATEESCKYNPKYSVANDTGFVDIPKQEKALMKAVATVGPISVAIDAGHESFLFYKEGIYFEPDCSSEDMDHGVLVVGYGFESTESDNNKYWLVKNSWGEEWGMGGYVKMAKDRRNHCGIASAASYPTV
Active calls of the source: *; ? = inconclusive; . = no result shown.

SMILES	Hck-Nef inh	RBBP9 inhibitor	Runt-CBFb FRET	Runt-SMMHC FRET	PfM18AAP inh-1	RanGTP-Impb inh	PfM18AAP inh-2	CTSL1 confirm
CC(=O)NS(=O)(=O)c1ccc2sc(C)nc2c1	-1	1	2	0	22	-1	-32	0
Cn1nc(C(=O)NNC(=O)COc2ccccc2)c2ccccc2c1=O	0	1	0	1	44*	2	32*	-4
CCn1nc(NC(=O)CC(C)C)c2cc3ccc(C)cc3nc21	.	.	.	.	-15	10	.	.
COc1cc2c(cc1OC)C(c1cc3cccc(C)c3[nH]c1=O)N(C(=O)c1ccco1)CC2 (stereo unspecified)	.	.	.	.	48*	-1	-36	-3
CC(=O)c1ccc(-n2c(-c3cc(-c4ccco4)[nH]n3)n[nH]c2=S)cc1	-3	-9	18	12	11	-1	.	.
CCn1c(SCC(=O)c2ccc(O)c(O)c2)nnc1-c1ccc(C)cc1	2	-4	4	0	43*	0	19	-9
C=CCN(CC=C)C(=O)COC(=O)c1ccc(Sc2ncn[nH]2)c([N+](=O)[O-])c1	21	-3	-1	0	84*	2	80*	-1
COc1ccc(C)cc1S(=O)(=O)N(C)CC(=O)NCc1ccncc1	.	.	.	.	-10	0	.	.
Cc1nn(-c2ccccc2)c2c1C(c1ccncc1)C(C#N)=C(N)O2 (stereo unspecified)	1	-7	0	-3	7	-1	.	.
CCN(CC)C(=O)c1ccc2c(c1)N(Cc1ccccc1)C(=O)CS2=O (stereo unspecified)	-10	-7	0	1	54*	-10	-25	-3
N#CC1=C2SCN(c3ccc(F)cc3)CN2C(=O)CC1c1cccc(F)c1 (stereo unspecified)	1	3	14	26	27	7	.	.
CCn1c2ccc(F)cc2c2nnc(NN)nc21	5	-3	1	1	18	1	.	.
O=C(O)c1cccc(-c2ccc(/C=N/n3cnnc3)o2)c1	.	.	.	.	32*	2	-12	7
CCN(CC(=O)Nc1cc(S(=O)(=O)N2CCOCC2)ccc1C)Cc1ccccc1	.	.	.	.	.	-3	.	.
O=C(O)CCCCCN1C(=O)/C(=C\c2cn(-c3ccccc3)nc2-c2cccs2)SC1=S	30	-15	0	-25	0	-20	.	.
CCc1cc2c(N=Nc3c(O)[nH]c4ccccc34)ncnc2s1	2	0	-2	-68	7	-1	.	.
CCOC(=O)Cc1csc(NC(=O)NC2(C(F)(F)F)Oc3cc(Cl)c(Cl)cc3O2)n1	0	-20	14	1	94*	7	73*	-3
CCOc1c(Nc2ccccc2O)c(=O)c1=O	12	-4	1	1	35*	-4	-28	1
Cc1ccc(S(=O)(=O)NNC(=S)NC(=O)c2ccc([N+](=O)[O-])cc2)cc1	18	5	16	6	48*	-1	-11	9
O=C(O)c1cc(S(=O)(=O)O)cc(Nc2c3ccccc3nc3ccccc23)c1O	.	.	.	.	35*	102*	-27	0
Cc1ccc(OCC(=O)n2cnnc2N)c(C)c1	1	-7	0	75	57*	2	54*	-4
O=C(NC1CCCC1)C(c1ccccn1)N(Cc1ccc(F)cc1)C(=O)c1csnn1 (stereo unspecified)	.	.	.	.	-1	-4	.	.
COc1cc(/C=N/NC(=S)Nc2cccc(S(=O)(=O)N(C)C)c2)cc(OC)c1O	5	-2	8	8	43*	1	26	-1
N#C/C(=C\c1ccc(O)c(O)c1)C(=O)NCCCc1ccccc1	29	-8	-1	-1	34*	12	-9	-3
CCOc1ccc2nc(SCC#N)c(C#N)cc2c1	1	0	3	-8	2	-1	.	.
SMILES	Hck-Nef inh	RBBP9 inhibitor	Runt-CBFb FRET	Runt-SMMHC FRET	PfM18AAP inh-1	RanGTP-Impb inh	PfM18AAP inh-2	CTSL1 confirm
COc1ccc(C(=O)n2cnnc2N)cc1	0	1	2	2	48*	-3	61*	1
CN(Cc1ccccn1)C(=O)C1CCC(=O)N(Cc2cccc(C(F)(F)F)c2)C1 (stereo unspecified)	.	.	.	.	-9	1	.	.
CN(C)C(=O)c1cc(C(=O)c2ccc(F)cc2C(F)(F)F)c[nH]1	.	.	.	.	-4	8	.	.
O=S(=O)(Nc1nc2ccccc2[nH]1)c1ccc2ccccc2c1	-2	3	4	2	-6	1	.	.
COc1cc2[nH]c(=S)nc(NCc3ccccc3)c2cc1OC	.	.	.	.	5	2	.	.
COc1ccc(OC)c(/C=N/Nc2nncn2/N=C/c2cc(OC)ccc2OC)c1	0	-5	-2	0	51*	3	-44	1
CN(CC(=O)NCCc1ccc(S(N)(=O)=O)cc1)Cc1ccc(Cl)cc1Cl	.	.	.	.	1	-2	.	.
Cc1cccc2sc(NC(=O)C3CC3)nc12	.	.	.	.	5	?	.	.
O=C(CNC(=O)c1cccs1)OCC(=O)c1ccc([N+](=O)[O-])cc1	22	1	11	-1	45*	0	0	0
CNC(=S)NNc1ccccc1[N+](=O)[O-]	9	-5	9	-4	57*	-2	61*	1
O=S(=O)(O)c1ccc(N=Nc2ccccc2)cc1	5	-9	0	1	1	3	.	.
CCc1nnc(NC(=O)CSc2nnc(COc3cccc(C)c3)o2)s1	2	-2	2	6	47*	0	-40	-5
CCN1C(=O)N(C)C(N(O)C(=O)NC)C1(C)C (stereo unspecified)	0	-7	-3	2	42*	4	-59	-4
COCCCNC(=S)NNC(=O)c1ccoc1C	-1	-9	0	2	33*	-1	-8	-1
CCc1ccc(OCCCC(=O)Nc2ccc(S(=O)(=O)Nc3cc(C)nc(C)n3)cc2)cc1	.	.	.	.	2	12	.	.
CC(C)(C)c1ccc(C(=O)NNC(=S)NCc2ccco2)cc1	-4	3	4	3	-2	-2	.	.
N#CC1=C(N)NC(=S)C(C(N)=O)C1c1ccc([N+](=O)[O-])cc1 (stereo unspecified)	29	7	37	38	48*	-2	35*	7
